Assay results taken from ChEMBL document CHEMBL4732237, “Discovery of 4-alkoxy-2-aryl-6,7-dimethoxyquinolines as a new class of topoisomerase I inhibitors endowed with potent in vitro anticancer activity” (2021).

These molecules were tested on LOX IMVI (assay: Growth inhibition of human LOX IMVI cells at 10 uM incubated for 48 hrs by sulforhodamine B assay relative to control). Conditions: read-out: GI.
Type: functional
Outline: (§1)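 NCI-60 single-dose screen. Cells were grown in RPMI 1640 with 5% FBS and 2 mM L-glutamine and plated 24 h before drug addition. Compound was added at one concentration in DMSO-derived medium and incubated for 48 h at 37 °C in 5% CO2. Read-out was SRB protein stain at 515 nm. Result is percent growth versus the no-drug control and the time-zero cell count; values below 0 indicate lethality.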
With `COc1cc2nc(-c3ccc(C(F)(F)F)cc3)cc(OCCN3CCCCC3)c2cc1OC` the inhibition of growth at 10 µM was 13%.

Each molecule was assayed on SK-MEL-2 (assay: Growth inhibition of human SK-MEL-2 cells at 10 uM incubated for 48 hrs by sulforhodamine B assay relative to control). Conditions: read-out: GI.
Type: functional
Outline: (§2)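 NCI one-dose screen. Cells grown in RPMI 1640 with 5% FBS and 2 mM L-glutamine, plated and incubated 24 h at 37 °C, 5% CO2. DMSO-dissolved drug added, then 48 h further incubation. Adherent cells fixed with cold TCA, suspension cells fixed after settling. Stained with 0.4% SRB, absorbance read at 515 nm. Reported as percent growth relative to no-drug control and time-zero cell number.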
For `COc1cc2nc(-c3ccc(C(F)(F)F)cc3)cc(OCCN3CCCCC3)c2cc1OC`, the inhibition of growth at 10 µM was 13%.

The molecules below were run on EKVX (assay: Growth inhibition of human EKVX cells at 10 uM incubated for 48 hrs by sulforhodamine B assay relative to control). Conditions: read-out: GI.
Type: functional
Outline: as §1
In the case of `COc1cc2nc(-c3ccc(C(F)(F)F)cc3)cc(OCCN3CCCCC3)c2cc1OC`, the inhibition of growth at 10 µM is reported as 13%.

The molecules below were run on SF-268 (assay: Growth inhibition of human SF-268 cells at 10 uM incubated for 48 hrs by sulforhodamine B assay relative to control). Conditions: read-out: GI.
Type: functional
Outline: as §2
In the case of `COc1cc2nc(-c3ccc(C(F)(F)F)cc3)cc(OCCN3CCCCC3)c2cc1OC`, the inhibition of growth at 10 µM is reported as 13%.

The molecules below were run on HL-60(TB) (assay: Growth inhibition of human HL-60(TB) cells at 10 uM incubated for 48 hrs by sulforhodamine B assay relative to control). Conditions: read-out: GI.
Type: functional
Outline: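 NCI-60 one-dose screen: same culture, 48 h drug exposure and SRB read-out. Reported as percent growth relative to no-drug control and to time-zero cell number; 0–100 means growth inhibition, below 0 means lethality.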
Work on `COc1cc2nc(-c3ccc(C(F)(F)F)cc3)cc(OCCN3CCCCC3)c2cc1OC` yielded an inhibition of growth at 10 µM of 13%.

Each molecule was assayed on NCI/ADR-RES (assay: Growth inhibition of human NCI/ADR-RES cells at 10 uM incubated for 48 hrs by sulforhodamine B assay relative to control). Conditions: read-out: GI.
Type: functional
Outline: as §2
`COc1cc2nc(-c3ccc(C(F)(F)F)cc3)cc(OCCN3CCCCC3)c2cc1OC` showed an inhibition of growth at 10 µM of 13%.

What follows are molecules tested on SF-539 (assay: Growth inhibition of human SF-539 cells at 10 uM incubated for 48 hrs by sulforhodamine B assay relative to control). Conditions: read-out: GI.
Type: functional
Outline: as §2
With `COc1cc2nc(-c3ccc(C(F)(F)F)cc3)cc(OCCN3CCCCC3)c2cc1OC` the inhibition of growth at 10 µM was 13%.

These molecules were tested on BT-549 (assay: Growth inhibition of human BT-549 cells at 10 uM incubated for 48 hrs by sulforhodamine B assay relative to control). Conditions: read-out: GI.
Type: functional
Outline: as §1
In the case of `COc1cc2nc(-c3ccc(C(F)(F)F)cc3)cc(OCCN3CCCCC3)c2cc1OC`, the inhibition of growth at 10 µM is reported as 13%.

These molecules were tested on SK-MEL-28 (assay: Growth inhibition of human SK-MEL-28 cells at 10 uM incubated for 48 hrs by sulforhodamine B assay relative to control). Conditions: read-out: GI.
Type: functional
Outline: as §2
Work on `COc1cc2nc(-c3ccc(C(F)(F)F)cc3)cc(OCCN3CCCCC3)c2cc1OC` yielded an inhibition of growth at 10 µM of 13%.

Each molecule was assayed on Hs-578T (assay: Growth inhibition of human HS-578T cells at 10 uM incubated for 48 hrs by sulforhodamine B assay relative to control). Conditions: read-out: GI.
Type: functional
Outline: as §1
Molecule `COc1cc2nc(-c3ccc(C(F)(F)F)cc3)cc(OCCN3CCCCC3)c2cc1OC` has an inhibition of growth at 10 µM of 13%.

What follows are molecules tested on OVCAR-3 (assay: Growth inhibition of human OVCAR-3 cells at 10 uM incubated for 48 hrs by sulforhodamine B assay relative to control). Conditions: read-out: GI.
Type: functional
Outline: as §2
In the case of `COc1cc2nc(-c3ccc(C(F)(F)F)cc3)cc(OCCN3CCCCC3)c2cc1OC`, the inhibition of growth at 10 µM is reported as 13%.

What follows are molecules tested on HOP-92 (assay: Growth inhibition of human HOP-92 cells at 10 uM incubated for 48 hrs by sulforhodamine B assay relative to control). Conditions: read-out: GI.
Type: functional
Outline: as §1
`COc1cc2nc(-c3ccc(C(F)(F)F)cc3)cc(OCCN3CCCCC3)c2cc1OC` was tested, and the inhibition of growth at 10 µM was 13%.

Each molecule was assayed on SNB-19 (assay: Growth inhibition of human SNB-19 cells at 10 uM incubated for 48 hrs by sulforhodamine B assay relative to control). Conditions: read-out: GI.
Type: functional
Outline: as §2
For `COc1cc2nc(-c3ccc(C(F)(F)F)cc3)cc(OCCN3CCCCC3)c2cc1OC`, the inhibition of growth at 10 µM was 13%.

The molecules below were run on MDA-MB-468 (assay: Growth inhibition of human MDA-MB-468 cells at 10 uM incubated for 48 hrs by sulforhodamine B assay relative to control). Conditions: read-out: GI.
Type: functional
Outline: as §1
With `COc1cc2nc(-c3ccc(C(F)(F)F)cc3)cc(OCCN3CCCCC3)c2cc1OC` the inhibition of growth at 10 µM was 13%.

The molecules below were run on SNB-75 (assay: Growth inhibition of human SNB-75 cells at 10 uM incubated for 48 hrs by sulforhodamine B assay relative to control). Conditions: read-out: GI.
Type: functional
Outline: as §2
`COc1cc2nc(-c3ccc(C(F)(F)F)cc3)cc(OCCN3CCCCC3)c2cc1OC` was tested, and the inhibition of growth at 10 µM was 13%.

Each molecule was assayed on K562 (assay: Growth inhibition of human K562 cells at 10 uM incubated for 48 hrs by sulforhodamine B assay relative to control). Conditions: read-out: GI.
Type: functional
Outline: as §1
In the case of `COc1cc2nc(-c3ccc(C(F)(F)F)cc3)cc(OCCN3CCCCC3)c2cc1OC`, the inhibition of growth at 10 µM is reported as 13%.

The molecules below were run on NCI-H322M (assay: Growth inhibition of human NCI-H322M cells at 10 uM incubated for 48 hrs by sulforhodamine B assay relative to control). Conditions: read-out: GI.
Type: functional
Outline: as §2
`COc1cc2nc(-c3ccc(C(F)(F)F)cc3)cc(OCCN3CCCCC3)c2cc1OC` gave an inhibition of growth at 10 µM of 13%.

The molecules below were run on TK-10 (assay: Growth inhibition of human TK-10 cells at 10 uM incubated for 48 hrs by sulforhodamine B assay relative to control). Conditions: read-out: GI.
Type: functional
Outline: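 NCI one-dose screen across a 59-line panel. Cells were grown in RPMI 1640 with 5% FBS and 2 mM L-glutamine, plated and pre-incubated 24 h, then exposed to drug for 48 h at 37 °C, 5% CO2. Adherent cells were fixed with cold TCA (10% final), stained with 0.4% SRB in 1% acetic acid and read at 515 nm. Result is percent growth relative to no-drug control and time-zero cell count.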
`COc1cc2nc(-c3ccc(C(F)(F)F)cc3)cc(OCCN3CCCCC3)c2cc1OC` showed an inhibition of growth at 10 µM of 13%.
